What all share (assay type): functional, cell-based
Experiment [1] has as its system SW-620. As to the kind of experiment: Cytotoxicity against human SW620 cells after 48 hrs by MTT assay. Conditions: SW-620, 48 h. The procedure, abridged:
(§1)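 Cells in RPMI1640 with 15% FBS were trypsinized (0.25%) and seeded at 1 × 10^5/mL, then incubated 24 h at 37 °C in 5% CO2. Agents were added at final concentrations of 50, 10, 2, 0.4 and 0.08 for a further 48 h. MTT (0.5%) was applied for 4 h, formazan dissolved in DMSO, and OD read at 570 nm. % inhibition = (OD0−ODS)/OD0; IC50 was taken as 50% growth inhibition. Mean of three experiments in triplicate.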

Experiment [2] relates to COLO 205. As to the kind of experiment: Cytotoxicity against human COLO205 cells after 48 hrs by MTT assay. Conditions: COLO 205, 48 h. The essentials:
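COLO205 cells were grown in RPMI1640 with 15% FBS, seeded at 2 × 10^5/mL, and incubated 24 h at 37 °C in 5% CO2. Agents were then given at final 50, 10, 2, 0.4 and 0.08 for 48 h. Read-out used 0.5% MTT for 4 h, DMSO solubilization and OD at 570 nm. Inhibition = (OD0−ODS)/OD0; IC50 = concentration giving 50% inhibition. Mean of three experiments in triplicate.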
(In general: Tetrazolium dyes change colour on reduction, which living cells bring about.)

Experiment [3] is described as follows: Cytotoxicity against human H460 cells after 48 hrs by MTT assay. As to conditions: NCI-H460, 48 h. The essentials:
as §1

≈ marks a conversion by molar mass, not a printed value.

For `C/C(C=O)=C\CC[C@@H](C)[C@H]1CC[C@@]2(C)[C@@H]3CC=C4[C@@H](CC[C@H](O[C@@H]5O[C@H](CO)[C@@H](O)[C@H](O)[C@H]5O)C4(C)C)[C@]3(C)C(=O)C[C@]12C`, the values for the IC50 in experiment [1], in experiment [2] and in experiment [3] were 0.64 µg/mL (≈ 1.04 µM), 0.78 µg/mL (≈ 1.26 µM) and 0.46 µg/mL (≈ 0.746 µM), respectively.

For `CC(=O)OC(C)(C)CCC(=O)[C@](C)(O)[C@H]1[C@H](O)C[C@@]2(C)[C@@H]3CC=C4[C@@H](C[C@H](O)[C@@H](O)C4(C)C)[C@]3(C)C(=O)C[C@]12C` [HEMSLECIN A], the values for the IC50 in experiment [1], in experiment [2] and in experiment [3] were 1.11 µg/mL (≈ 1.97 µM), 1.09 µg/mL (≈ 1.94 µM) and 11.5 µg/mL (≈ 20.5 µM), respectively.

Take `C[C@H](CCC=C(CO)CO)[C@H]1CC[C@@]2(C)[C@@H]3CC=C4[C@@H](CC[C@H](O[C@@H]5O[C@H](CO)[C@@H](O)[C@H](O)[C@H]5O)C4(C)C)[C@]3(C)[C@H](O)C[C@]12C`: the IC50 was found to be 1.99 µg/mL (≈ 3.12 µM) in experiment [1], 3.84 µg/mL (≈ 6.03 µM) in experiment [2] and 2.96 µg/mL (≈ 4.65 µM) in experiment [3].

With `CC(C)(O)CCC(=O)[C@](C)(O)[C@H]1[C@H](O)C[C@@]2(C)[C@@H]3CC=C4[C@@H](C[C@H](O)[C@@H](O)C4(C)C)[C@]3(C)C(=O)C[C@]12C`, the IC50 came out at 1.03 µg/mL (≈ 1.98 µM) in experiment [1], 0.64 µg/mL (≈ 1.23 µM) in experiment [2] and 7.09 µg/mL (≈ 13.6 µM) in experiment [3].

Regarding `CC(=O)O[C@@H]1C[C@@]2(C)[C@@H]3CC=C4[C@@H](C[C@H](O[C@@H]5O[C@H](CO)[C@@H](O)[C@H](O)[C@H]5O)[C@@H](O)C4(C)C)[C@]3(C)C(=O)C[C@]2(C)[C@H]1C(C)(O)C(=O)/C=C/C(C)(C)OC(C)=O` (stereo partly drawn), the IC50 is 6.63 µg/mL (≈ 8.67 µM) in experiment [1], 24.9 µg/mL (≈ 32.6 µM) in experiment [2] and 8.55 µg/mL (≈ 11.2 µM) in experiment [3].

Consider `CC(=O)O[C@@H]1C[C@@]2(C)[C@@H]3CC=C4[C@@H](C[C@H](O)[C@@H](O)C4(C)C)[C@]3(C)C(=O)C[C@]2(C)[C@H]1C(C)(O)C(=O)/C=C/C(C)(C)O` (stereo partly drawn), for which the IC50 in experiment [1] turned out to be 0.42 µg/mL (≈ 0.749 µM); in experiment [2], 0.44 µg/mL (≈ 0.785 µM); in experiment [3] it was 3.43 µg/mL (≈ 6.12 µM).

Usually IC50 stands for the midpoint of a concentration-inhibition curve.

The record behind these values is ChEMBL document CHEMBL3259741, “Three new cucurbitane triterpenoids from Hemsleya penxianensis and their cytotoxic activities” (Bioorg Med Chem Lett, 2014).
